This is an account of results in ChEMBL document CHEMBL1122083, “Isoxazolidine-3,5-diones as lens aldose reductase inhibitors” (J Med Chem, 1982).

As usually defined, the inhibition is the relative decrease from the control value, in per cent. The low end stands for a weak effect, the high end for a strong effect. As usually defined, the pKa is the negative logarithm of the acid dissociation constant.

The target in the first series is Aldo-keto reductase family 1 member B1 (Rattus norvegicus) (UniProt P07943). Put plainly: Inhibition of rat lens aldose reductase at 50 uM. An outline of the steps: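 Enzyme partially purified from rat lenses. Each compound was tested at a single concentration of 50 μM, and percent inhibition was determined by the Hayman and Kinoshita method.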
As for `COc1ccccc1C1C(=O)NOC1=O` (configuration not stated), the inhibition was found to be 0%.

Consider `O=C1NOC(=O)C1CCOc1ccccc1` (configuration not stated), for which the inhibition was found to be 35%.

The molecule `CC(=O)Nc1ccc(C2(C)C(=O)NOC2=O)cc1` (configuration not stated) registered an inhibition of 16%.

In the case of `O=C1NOC(=O)C1c1ccccc1C(F)(F)F` (configuration not stated), the inhibition was found to be 80%.

`O=C1NOC(=O)C12Cc1cccc3cccc(c13)C2` showed an inhibition of 5.1%.

In turn, `O=C(O)CN1C(=O)c2cccc3cccc(c23)C1=O` displayed an inhibition of 87%.

As for `O=C1NOC(=O)C1CC[S+]([O-])c1ccccc1` (configuration not stated), the inhibition turned out to be 19%.

`COc1cccc(C2C(=O)NOC2=O)c1` (configuration not stated): the inhibition came to 75%.

`O=C1NOC(=O)C1c1cccnc1` (configuration not stated) returned an inhibition of 37%.

As for `O=C1NOC(=O)C1CCS(=O)(=O)c1ccccc1` (configuration not stated), the inhibition is 32%.

As for `O=C1NOC(=O)C1c1ccccn1` (configuration not stated), the inhibition came out at 6.5%.

Tested on in the next series: not listed separately
Put plainly: pKa value for the compound was determined. The series is classed as physicochemical.
Take `O=C1NC(=O)[C@@]2(CCOc3ccc(F)cc32)N1` [SORBINIL]: the pKa is 7.85.
